From ChEMBL document CHEMBL4007422 (J Med Chem, 2017)
Active and inactive are the calls of the source. The calls are words filed in the database; no cut-off is given here.

Experiments:
[1] = Volume of distribution in Beagle dog at 3 mg/kg, iv or at 10 mg/kg, po; type: ADME, organism-based, Canis lupus familiaris; conditions: in vivo
How it was run: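 Beagle dogs received 10 mg/kg p.o. and 3 mg/kg i.v. in a pharmacokinetic study. From plasma exposure the authors derived AUC0-t, terminal half-life, intravenous clearance, volume of distribution and absolute oral bioavailability.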

[2] = Oral bioavailability in Beagle dog at 10 mg/kg; type: ADME, organism-based, Canis lupus familiaris; conditions: in vivo
[3] = biological target: D(3) dopamine receptor (Homo sapiens) (UniProt P35462); assay: Inhibition of recombinant human dopamine D3 receptor expressed in CHOK1 cells at 1 uM by GTPgammaS binding assay; type: functional, cell-based
D(3) dopamine receptor (Homo sapiens), sequence (P35462 whole entry): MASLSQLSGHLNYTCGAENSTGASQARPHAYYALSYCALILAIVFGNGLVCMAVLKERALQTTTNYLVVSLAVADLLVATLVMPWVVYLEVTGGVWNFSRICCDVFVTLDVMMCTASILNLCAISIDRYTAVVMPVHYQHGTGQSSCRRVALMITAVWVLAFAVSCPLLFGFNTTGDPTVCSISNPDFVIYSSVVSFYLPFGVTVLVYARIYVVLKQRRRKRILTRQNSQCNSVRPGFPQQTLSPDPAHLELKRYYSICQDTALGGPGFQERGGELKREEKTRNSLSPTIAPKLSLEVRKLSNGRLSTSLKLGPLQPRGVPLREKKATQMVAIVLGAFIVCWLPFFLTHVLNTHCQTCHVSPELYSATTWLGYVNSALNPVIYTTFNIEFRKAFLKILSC

Cytochrome P450 2C19 = Cytochrome P450 2C19 (Homo sapiens, UniProt P33261); assay: Inhibition of CYP2C19 in human liver microsomes using mephenytoin as substrate in presence of NADPH by LC-MS/MS analysis; type: ADME
Cytochrome P450 2C19, sequence (P33261 whole entry, canonical isoform): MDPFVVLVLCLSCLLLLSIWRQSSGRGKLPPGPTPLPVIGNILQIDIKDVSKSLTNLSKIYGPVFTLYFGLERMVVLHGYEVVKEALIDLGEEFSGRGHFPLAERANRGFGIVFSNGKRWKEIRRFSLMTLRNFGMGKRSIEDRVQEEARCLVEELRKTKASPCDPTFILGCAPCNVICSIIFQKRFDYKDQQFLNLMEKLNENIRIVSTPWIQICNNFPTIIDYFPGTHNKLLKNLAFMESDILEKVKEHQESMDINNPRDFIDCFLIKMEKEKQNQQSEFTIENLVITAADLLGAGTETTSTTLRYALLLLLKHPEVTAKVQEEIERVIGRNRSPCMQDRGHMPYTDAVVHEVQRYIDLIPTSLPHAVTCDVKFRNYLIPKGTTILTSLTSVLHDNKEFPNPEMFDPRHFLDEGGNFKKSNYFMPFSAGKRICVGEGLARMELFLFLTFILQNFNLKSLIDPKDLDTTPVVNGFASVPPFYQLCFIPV
How it was run: (§1)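 Pooled human liver microsomes. IC50 determined from isoform-specific marker activities for CYP1A2, 2A6, 2B6, 2C8, 2C9, 2C19 (mephenytoin hydroxylation) and 2E1.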

Rattus norvegicus [4] = assay: Increase in acetylcholine level in Wistar rat ventral hippocampus at 1 mg/kg, po after 6 hrs by LC-MS/MS based microdialysis method; type: functional, organism-based
How it was run: (§2)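 Male Wistar rats (240−300 g) fitted under isoflurane with a ventral hippocampal guide cannula (AP −5.2, ML +5.0, DV −3.8 mm from bregma). Probe (4 mm membrane) inserted 16 h before study. Perfusion with aCSF pH 7.2 at 1.5 μL/min, 2 h stabilization, five basal 20-min samples. Test agent given p.o.; donepezil and memantine (1 mg/kg s.c. each) given 30 min later in combination arms. Dialysates collected 6 h (4 h for combination), acetylcholine measured by LC-MS/MS, expressed as % of mean basal.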

Rattus norvegicus [5] = assay: Increase in acetylcholine level in Wistar rat ventral hippocampus at 3 mg/kg, po after 6 hrs by LC-MS/MS based microdialysis method; type: functional, organism-based; how it was run: as §2
[6] = biological target: T1, 5-hydroxytryptamine receptor 2C (Homo sapiens) (UniProt P28335); assay: Displacement of [3H]-Mesulergine from recombinant human 5-HT2C receptor expressed in HEK293 cell membranes after 180 mins by microbeta scintillation counting analysis
T1 sequence (whole entry): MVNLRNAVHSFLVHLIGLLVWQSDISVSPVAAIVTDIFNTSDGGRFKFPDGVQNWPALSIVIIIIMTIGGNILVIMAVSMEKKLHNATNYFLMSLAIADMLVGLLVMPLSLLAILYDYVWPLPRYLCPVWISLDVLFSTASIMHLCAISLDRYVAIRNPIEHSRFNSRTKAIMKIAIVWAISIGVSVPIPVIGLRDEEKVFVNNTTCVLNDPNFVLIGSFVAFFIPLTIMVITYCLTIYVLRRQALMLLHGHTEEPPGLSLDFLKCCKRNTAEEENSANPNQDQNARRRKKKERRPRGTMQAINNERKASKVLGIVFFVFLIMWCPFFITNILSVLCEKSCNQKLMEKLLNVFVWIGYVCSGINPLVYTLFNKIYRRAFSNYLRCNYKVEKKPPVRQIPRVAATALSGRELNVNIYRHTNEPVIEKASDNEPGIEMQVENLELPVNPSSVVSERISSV

[7] = biological target: T2, 5-hydroxytryptamine receptor 1A (Homo sapiens) (UniProt P08908); assay: Displacement of [3H]-8-OH-DPAT from recombinant human 5-HT1A receptor expressed in HEK293 EBNA cell membranes after 120 mins by microbeta scintillation counting analysis
T2 sequence (whole entry): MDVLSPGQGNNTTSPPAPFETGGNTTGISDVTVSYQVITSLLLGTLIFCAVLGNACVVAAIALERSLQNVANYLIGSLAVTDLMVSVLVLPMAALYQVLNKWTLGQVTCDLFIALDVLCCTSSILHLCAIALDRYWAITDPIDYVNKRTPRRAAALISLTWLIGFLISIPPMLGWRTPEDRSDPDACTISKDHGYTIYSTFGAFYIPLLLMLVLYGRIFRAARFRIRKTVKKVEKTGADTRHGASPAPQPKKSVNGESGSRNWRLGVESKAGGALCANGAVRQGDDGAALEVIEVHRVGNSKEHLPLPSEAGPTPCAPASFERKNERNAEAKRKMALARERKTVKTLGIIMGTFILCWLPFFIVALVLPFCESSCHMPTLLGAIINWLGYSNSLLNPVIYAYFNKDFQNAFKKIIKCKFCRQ

Rattus norvegicus [8] = assay: Reversal of time-induced amnesia in Wistar rat at 1 to 10 mg/kg, po administered 60 mins prior to testing measured for 3 mins by object recognition test; type: functional, organism-based
How it was run: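 Time-induced object recognition task in rats. Oral dosing at 1, 3 and 10 mg/kg given 60 min before the test; vehicle water for injection 1 mL/kg p.o.; n = 7−12/group. Exploration of novel versus familiar object compared by paired t-test.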

PBL = assay: Nonclastogenic effect in human PBL by chromosomal aberration test; type: cell-based
Cytochrome P450 2B6 = Cytochrome P450 2B6 (Homo sapiens, UniProt P20813); assay: Induction of CYP2B6 activity in human hepatocytes at 0.01 to 1 uM preincubated for 3 days followed by substrate addition measured after 30 mins; type: ADME, cell-based; conditions: 0.5 h
Cytochrome P450 2B6, sequence (P20813 whole entry): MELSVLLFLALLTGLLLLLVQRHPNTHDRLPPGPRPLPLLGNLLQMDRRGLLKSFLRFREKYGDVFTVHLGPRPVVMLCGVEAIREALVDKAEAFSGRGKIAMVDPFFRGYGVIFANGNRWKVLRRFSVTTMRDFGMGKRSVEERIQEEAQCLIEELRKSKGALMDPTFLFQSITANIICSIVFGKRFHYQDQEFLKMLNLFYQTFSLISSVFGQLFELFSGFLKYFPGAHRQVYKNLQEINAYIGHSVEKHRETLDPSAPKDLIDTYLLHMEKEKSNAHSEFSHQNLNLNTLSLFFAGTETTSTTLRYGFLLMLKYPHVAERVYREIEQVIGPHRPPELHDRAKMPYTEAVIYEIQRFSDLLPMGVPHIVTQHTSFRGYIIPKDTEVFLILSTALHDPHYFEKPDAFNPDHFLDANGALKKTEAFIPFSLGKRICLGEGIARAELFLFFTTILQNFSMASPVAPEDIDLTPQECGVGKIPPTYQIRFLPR
How it was run: (§3)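 Plateable human hepatocytes exposed to 0.01, 0.1 and 1.0 μM. CYP1A2, CYP2B6 and CYP3A4 induction read as both mRNA expression and enzyme activity.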

[9] = biological target: Alpha-2A adrenergic receptor (Homo sapiens, UniProt P08913); assay: Displacement of [3H] MK-912 from human adrenergic alpha 2A receptor expressed in HT29 cells after 60 mins; type: cell-based
Alpha-2A adrenergic receptor, sequence (P08913 whole entry): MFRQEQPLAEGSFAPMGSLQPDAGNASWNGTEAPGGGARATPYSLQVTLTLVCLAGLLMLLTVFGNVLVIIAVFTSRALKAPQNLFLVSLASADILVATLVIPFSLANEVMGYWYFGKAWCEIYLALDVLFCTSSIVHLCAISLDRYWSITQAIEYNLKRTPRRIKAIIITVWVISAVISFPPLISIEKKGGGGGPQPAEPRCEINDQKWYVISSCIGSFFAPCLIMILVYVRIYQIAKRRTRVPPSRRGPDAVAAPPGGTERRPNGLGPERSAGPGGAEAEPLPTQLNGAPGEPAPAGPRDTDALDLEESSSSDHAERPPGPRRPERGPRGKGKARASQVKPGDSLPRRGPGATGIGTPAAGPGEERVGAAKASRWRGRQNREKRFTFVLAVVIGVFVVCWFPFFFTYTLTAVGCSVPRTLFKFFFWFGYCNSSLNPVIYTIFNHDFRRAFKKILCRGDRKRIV

Salmonella typhimurium = assay: Mutagenicity in Salmonella typhimurium TA1535 in presence of metabolic activation; type: toxicity; conditions: salmonella enterica subsp. enterica serovar typhimurium
Homo sapiens [10] = species: Homo sapiens; assay: Toxicity in human assessed as changes in QTc interval during phase-I clinical trail
[11] = Protein binding in human plasma at 1 uM after 6 hrs by LC-MS/MS based rapid equilibrium dialysis method; type: ADME, cell-free; conditions: read-out: PPB (converted)
How it was run: (§4)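 Plasma protein binding in rat, dog and human plasma determined by equilibrium dialysis.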

Cytochrome P450 3A4 [12] = biological target: T3, Cytochrome P450 3A4 (Homo sapiens, UniProt P08684)
T3 sequence (P08684 whole entry): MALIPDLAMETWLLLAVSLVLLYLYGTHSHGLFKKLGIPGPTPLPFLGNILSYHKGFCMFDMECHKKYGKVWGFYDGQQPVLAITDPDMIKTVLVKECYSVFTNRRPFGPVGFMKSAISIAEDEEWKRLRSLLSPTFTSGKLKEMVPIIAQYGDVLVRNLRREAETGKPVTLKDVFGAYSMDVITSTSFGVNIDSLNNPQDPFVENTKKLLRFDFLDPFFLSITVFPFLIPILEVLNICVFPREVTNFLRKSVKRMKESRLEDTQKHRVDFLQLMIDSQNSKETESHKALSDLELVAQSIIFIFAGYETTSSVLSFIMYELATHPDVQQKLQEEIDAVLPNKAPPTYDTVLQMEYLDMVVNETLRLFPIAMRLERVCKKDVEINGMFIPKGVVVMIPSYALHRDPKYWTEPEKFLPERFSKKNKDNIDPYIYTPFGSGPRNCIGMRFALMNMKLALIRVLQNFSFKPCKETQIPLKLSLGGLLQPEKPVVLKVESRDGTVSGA

Cytochrome P450 2A6 = Cytochrome P450 2A6 (Homo sapiens, UniProt P11509); assay: Inhibition of CYP2A6 in human liver microsomes in presence of NADPH by LC-MS/MS analysis; type: ADME; how it was run: as §1
Cytochrome P450 2A6, sequence (P11509 whole entry): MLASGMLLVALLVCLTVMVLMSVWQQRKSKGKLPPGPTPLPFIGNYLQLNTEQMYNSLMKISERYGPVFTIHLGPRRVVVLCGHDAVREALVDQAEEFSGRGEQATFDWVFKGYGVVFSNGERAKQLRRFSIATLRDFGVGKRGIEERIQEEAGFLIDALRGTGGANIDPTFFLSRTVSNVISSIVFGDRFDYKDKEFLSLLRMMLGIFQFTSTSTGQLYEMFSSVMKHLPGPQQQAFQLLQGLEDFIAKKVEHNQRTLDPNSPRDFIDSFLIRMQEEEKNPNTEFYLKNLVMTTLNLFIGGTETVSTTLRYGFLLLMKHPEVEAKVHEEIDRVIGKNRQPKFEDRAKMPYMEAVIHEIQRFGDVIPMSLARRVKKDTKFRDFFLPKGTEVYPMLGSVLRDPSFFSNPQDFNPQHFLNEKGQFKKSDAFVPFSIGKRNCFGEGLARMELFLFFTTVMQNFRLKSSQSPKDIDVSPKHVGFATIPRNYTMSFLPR

Homo sapiens [13] = assay: Toxicity in healthy male and female human subjects administered as single ascending dose for 14 days; conditions: in vivo, 336 h
[14] = Apparent volume of distribution in Wistar rat at 10 mg/kg, iv by LC-MS/MS analysis; type: ADME, organism-based; conditions: in vivo, read-out: Vz
Cytochrome P450 3A4 [15] = biological target: T3, Cytochrome P450 3A4; assay: Induction of CYP3A4 activity in human hepatocytes at 0.01 to 1 uM preincubated for 3 days followed by substrate addition measured after 30 mins; type: ADME, cell-based; conditions: 0.5 h; how it was run: as §3
Cytochrome P450 3A4 [16] = biological target: T3, Cytochrome P450 3A4; assay: Inhibition of CYP3A4 in human liver microsomes using testosterone as substrate in presence of NADPH by LC-MS/MS analysis; type: ADME
How it was run: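 CYP3A4 inhibition in human liver microsomes using testosterone hydroxylation as the probe reaction; IC50 determined.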

[17] = Protein binding in dog plasma at 1 uM after 6 hrs by LC-MS/MS based rapid equilibrium dialysis method; type: ADME, cell-free, Canis lupus familiaris; conditions: read-out: PPB (converted); how it was run: as §4

With `COc1ccc2c(c1)c(CN1CCN(C)CC1)cn2S(=O)(=O)c1ccccc1Br.CS(=O)(=O)O.O` the Vd [1] was 7.5 L/kg, the bioavailability [2] was 35% and the inhibition [3] was greater than 50%. For the same compound, the IC50 (Cytochrome P450 2C19) was 5700 nM, the Activity (Rattus norvegicus [4]) was “inactive” and the Activity (Rattus norvegicus [5]) was “Active”. For the same compound, the Activity [6] was “inactive”, the Activity [7] was “inactive” and the Activity (Rattus norvegicus [8]) was “Active”. The Activity (PBL) was “Non-Toxic”, the Activity (Cytochrome P450 2B6) was “Not Active” and the Ki [9] was 2570 nM. For the same compound, the Activity (Salmonella typhimurium) was “Non-Toxic”, the Activity (Homo sapiens [10]) was “Non-Toxic” and the fraction unbound at 6 h, 1 µM [11] was 0.02. For the same compound, the IC50 (Cytochrome P450 3A4 [12]) was 1500 nM, the IC50 (Cytochrome P450 2A6) was greater than 10000 nM and the Activity (Homo sapiens [13]) was “Non-Toxic”. The Vd [14] was 4.41 L/kg, the Activity (Cytochrome P450 3A4 [15]) was “Not Active” and the IC50 (Cytochrome P450 3A4 [16]) was 2640 nM. For the same compound, the fraction unbound at 6 h, 1 µM [17] was 0.014.
